This passage reports Activity, inhibition and viability results from ChEMBL document CHEMBL5357041, “Discovery of novel β-elemene hybrids with hydrogen sulfide-releasing moiety possessing cardiovascular protective activity for the treatment of atherosclerosis” (RSC Med Chem, 2024).

The source made the active and inactive calls. No cut-off for these calls is given here.

For series [1], the system named is Thoracic aorta. Briefly: Vasodilation activity against KCl-induced Sprague-Dawley rat thoracic aorta vessels contraction at 1 uM. Format: functional. Summed up: (§1)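 Aortic rings of about 2 mm from anesthetized SD rats mounted in Krebs solution at 37 °C under oxygen, preload 9.8 mN, equilibrated about 1 h. Rings contracted with 25 mM K⁺, then compound added cumulatively. Relaxation (%) = (maximum KCl tension − tension after compound)/(maximum KCl tension − preload). ADT-OH served as control; mean ± SD, n = 4.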

Series [2] relates to Thoracic aorta. The series is described as follows: Vasodilation activity against KCl-induced Sprague-Dawley rat thoracic aorta vessels contraction at 5 uM. It is filed as functional. Summed up:
as §1

Series [3] has as its system Thoracic aorta. The series is described as follows: Vasodilation activity against KCl-induced Sprague-Dawley rat thoracic aorta vessels contraction at 10 uM. It is filed as functional. Summed up: as §1
The subject of series [4] is Thoracic aorta. The series is described as follows: Vasodilation activity against KCl-induced Sprague-Dawley rat thoracic aorta vessels contraction at 20 uM. It is filed as functional. A digest of the protocol: as §1
The subject of series [5] is Thoracic aorta. The series is described as follows: Vasodilation activity against KCl-induced Sprague-Dawley rat thoracic aorta vessels contraction at 40 uM. It is filed as functional. A digest of the protocol:
as §1

In series [6] the test system is HUVEC. The series is described as follows: Inhibition of H2O2-induced oxidative damage in HUVECs preincubated for 24 hrs followed by H2O2 addition and measured after 2 hrs by MTT method. Conditions: Homo sapiens, time 26.0 hrs. Format: functional, cell-based. Summed up: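 HUVECs were seeded and grown 24 h at 37 °C, 5% CO₂, then given compound (0.5, 5 or 20 μM) for 24 h. Control and model wells received serum-free medium instead. Model and treated wells were then exposed to 1 mM H₂O₂ for 2 h, followed by MTT for 4 h, DMSO, and absorbance at 570 nm. Trolox was the positive control; mean ± SD, n = 5.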
On the technique in general: Tetrazolium dyes change colour on reduction, which living cells bring about.

The nature of series [7]: Cytotoxicity against mouse BMDM cells assessed as cell viability at 50 uM incubated for 24 hrs by MTT assay. It is filed as toxicity, cell-based. Conditions: BMDM cells (bone marrow-derived macrophages), read-out: Activity. A digest of the protocol:
(§2)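 Primary bone marrow macrophages taken from 6-week-old male C57 mice and cultured 6–7 days before use. Compounds dosed for 24 h, then MTT added for 4 h and formazan dissolved in DMSO; absorbance read at 570 nm. Triplicate wells; medium-only and untreated-cell controls; mean ± SD, n = 4.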

Series [8] is described as follows: Cytotoxicity against mouse BMDM cells assessed as cell viability at 100 uM incubated for 24 hrs by MTT assay. Particulars: BMDM cells (bone marrow-derived macrophages), read-out: Activity. Format: toxicity, cell-based. A digest of the protocol:
as §2

Series [9] concerns HUVEC. Briefly: Cytotoxicity against HUVECs at 0.5 to 200 uM incubated for 24 hrs by MTT assay. Format: toxicity, cell-based. Conditions: human, dose 0.5-200 µM. Summed up: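 HUVECs bought from ATCC; compounds given for 24 h, then MTT (5 mg/mL, 20 μL/well) added for 4 h. Formazan dissolved in DMSO and absorbance read at 570 nm. Medium-only and untreated-cell wells served as controls.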

Series [10] has as its system RAW264.7. The series is described as follows: Lipid lowering activity in ox-LDL stimulated mouse RAW264.7 cells at 50 uM by oil red O staining based microscopic analysis. Format: functional, cell-based. A digest of the protocol:
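RAW 264.7 cells allowed to adhere 2 h, then exposed to ox-LDL (50 μg/mL) plus compound (50 μM) for 24 h. Cells fixed in 4% paraformaldehyde, stained with oil red O, rinsed in 60% isopropanol and counterstained with hematoxylin. Oil red O-positive area percentage quantified microscopically; ANOVA used.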

Series [11] in a line: Induction of H2S release in phosphate buffer at 100 uM measured upto 150 mins under L-cysteine stimulated condition by microplate reader analysis. Particulars: 2.5 h. Summed up:
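Compound (100 μM) incubated with 1 mM L-cysteine in phosphate buffer at 37 °C, sampled at 0–150 min. Each sample quenched with zinc acetate and trichloroacetic acid, then N,N-dimethyl-p-phenylenediamine and FeCl₃ in HCl added. Absorbance read at 670 nm after 10 min; H₂S quantified against a NaHS standard curve (5–150 μM).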

On to `C=C[C@]1(C)CC[C@@H](C(=C)CO)C[C@H]1C(=C)C`, for which the Activity in [1] was 0.09%; in [2], 4.63%; in [3], 5.63%; in series [4], 27.81%; in series [5], 53.06%; in series [9], “Non-Toxic”. For the same compound, in series [6], the inhibition result was “Active”. Further, the viability at 24 h, 50 µM in series [7] was determined as 275%. Further, the viability at 24 h, 100 µM in series [8] was 281%.
Turning to `C=C[C@]1(C)CC[C@@H](C(=C)COC(=O)/C=C\C(=O)OCCOc2ccc(-c3cc(=S)ss3)cc2)C[C@H]1C(=C)C`, the Activity is given as -4.07% in [1]; 1.54% in series [2]; 7.28% in [3]; 12.57% in [4]; 10.78% in series [5]. Besides, the viability at 24 h, 50 µM in [7] is 99%. In addition, the viability at 24 h, 100 µM in [8] was found to be 89.7%.
As for `C=C[C@]1(C)CC[C@@H](C(=C)COC(=O)CCCCC2CCSS2)C[C@H]1C(=C)C` (stereo not given in full), the Activity is on record as -3.41% in [1]; -5.69% in series [2]; 6.38% in series [3]; 8.99% in series [4]; 11.51% in series [5]. Moreover, in series [7], the viability at 24 h, 50 µM is 296%. For the same compound, in series [8], the viability at 24 h, 100 µM is 378%.
Turning to `C=C[C@]1(C)CC[C@@H](C(=C)COCCCCCCCCOc2ccc(C(N)=S)cc2)C[C@H]1C(=C)C`, the Activity in [1] is listed as -4.54%; in series [2], 1.71%; in [3] it was 8.86%; in [4] it was 12.44%; in series [5], 19.64%. Besides, in series [10], the outcome was Active. Further, the viability at 24 h, 50 µM in series [7] turned out to be 74.5%. For the same compound, in [8], the viability at 24 h, 100 µM came to 27.1%.
Regarding `C=C[C@]1(C)CC[C@@H](C(=C)C)C[C@H]1C(=C)COC(=O)CCC(=O)OCCOc1ccc(-c2cc(=S)ss2)cc1`, the Activity in [1] is given as 7.47%; in [2] it was -8.64%; in [3], 14.98%; in [4] it was 13.2%; in [5], 7.43%. Also, the viability at 24 h, 50 µM in series [7] was 244%. The viability at 24 h, 100 µM in series [8] amounted to 262%.
For `NC(=S)c1ccc(O)cc1`, the Activity in series [11] is 50 µM.
Take `C=C[C@]1(C)CC[C@@H](C(=C)C)C[C@H]1C(=C)COC(=O)C(NC(=O)CCCCC1CCSS1)C(C)CC` (stereo not given in full): the Activity in series [1] was 1.1%; in series [2], 2.78%; in series [3], -3.6%; in series [4], 5.16%; in series [5] it was 14.67%. For the same compound, the viability at 24 h, 50 µM in series [7] is 672%. Also, the viability at 24 h, 100 µM in [8] was found to be 882%.
As for `C=C[C@]1(C)CC[C@@H](C(=C)COC(=O)C(NC(=O)CCCCC2CCSS2)C(C)CC)C[C@H]1C(=C)C` (stereo not given in full), the Activity was -5.9% in [1]; -8.16% in series [2]; 2.19% in [3]; 1.21% in series [4]; 14.47% in series [5]. Moreover, in series [7], the viability at 24 h, 50 µM came out at 208%. The viability at 24 h, 100 µM in series [8] came to 268%.
`C=C[C@]1(C)CC[C@@H](C(=C)COC(=O)CCCCCC(=O)Oc2ccc(-c3cc(=S)ss3)cc2)C[C@H]1C(=C)C`: the Activity in series [1] is -1.15%; in series [2], 6.64%; in series [3], 6.99%; in series [4] it was 16.08%; in series [5], 21.17%. The viability at 24 h, 50 µM in [7] came out at 232%. Also, the viability at 24 h, 100 µM in series [8] was found to be 459%.
For the compound `C=C[C@]1(C)CC[C@@H](C(=C)COCCCCCCOc2ccc(C(N)=S)cc2)C[C@H]1C(=C)C`, the Activity is 6.68% in series [1]; 4.72% in series [2]; 0.07% in series [3]; 10.31% in [4]; 12.18% in [5]. The viability at 24 h, 50 µM in series [7] worked out at 279%. Moreover, in series [8], the viability at 24 h, 100 µM came to 17.1%.
For the compound `C=C[C@]1(C)CC[C@@H](C(=C)COC(=O)CCC(=O)OCCOc2ccc(-c3nc(=O)ss3)cc2)C[C@H]1C(=C)C`, the Activity is recorded as -0.71% in series [1]; 10.11% in series [2]; 17.84% in series [3]; 26.82% in series [4]; 34.29% in series [5]. Moreover, the result in [10] was Active. Also, in series [7], the viability at 24 h, 50 µM is 266%. The viability at 24 h, 100 µM in series [8] worked out at 254%.
Regarding `C=C[C@]1(C)CC[C@@H](C(=C)COC(=O)C(NC(=O)CCC(=O)OCCOc2ccc(-c3cc(=S)ss3)cc2)C(C)CC)C[C@H]1C(=C)C` (stereo not given in full), the Activity in series [1] is 1.7%; in series [2], 3.38%; in series [3] it was -6.76%; in [4], 4.83%; in series [5], 14.29%; in series [11], 100 µM. Also, the viability at 24 h, 50 µM in [7] worked out at 295%. Further, the viability at 24 h, 100 µM in series [8] came out at 584%.
For `C=C[C@]1(C)CC[C@@H](C(=C)COC(=O)CCCCCCC(=O)Oc2ccc(-c3cc(=S)ss3)cc2)C[C@H]1C(=C)C`, the Activity in [1] stood at 12.81%; in series [2], 5.04%; in series [3] it was 0.55%; in [4] it was 7.96%; in series [5] it was 14.68%. The viability at 24 h, 50 µM in [7] is 189%. Besides, in [8], the viability at 24 h, 100 µM worked out at 202%.
`C=C[C@]1(C)CC[C@@H](C(=C)COC(=O)CCCCCC(=O)Oc2ccc(C(N)=S)cc2)C[C@H]1C(=C)C`: the Activity in series [1] is listed as 1.2%; in [2] it was 4.53%; in series [3], 2.67%; in [4] it was 4.19%; in [5] it was 6.38%. Moreover, in [7], the viability at 24 h, 50 µM stood at 177%. In addition, the viability at 24 h, 100 µM in [8] stood at 219%.
As for `C=C[C@]1(C)CC[C@@H](C(=C)COC(=O)CCC(=O)OCCOc2ccc(-c3cc(=S)ss3)cc2)C[C@H]1C(=C)C`, the Activity in series [1] turned out to be 1.27%; in series [2] it was 6.87%; in series [3] it was 11.63%; in series [4] it was 12.67%; in series [5] it was 12.14%; in series [11], 100 µM. The viability at 24 h, 50 µM in [7] was determined as 264%. The viability at 24 h, 100 µM in series [8] turned out to be 349%.
For the compound `C=C[C@]1(C)CC[C@@H](C(=C)C)C[C@H]1C(=C)COC(=O)CCCCC1CCSS1` (stereo not given in full), the Activity in series [1] was -19.8%; in [2] it was -2.4%; in [3], 20.75%; in series [4], 24.52%; in [5] it was 17.27%. Besides, the viability at 24 h, 50 µM in [7] was found to be 157%. Also, the viability at 24 h, 100 µM in series [8] is 336%.
For `C=C[C@]1(C)CC[C@@H](C(=C)C)C[C@H]1C(=C)COC(=O)C(NC(=O)CCC(=O)OCCOc1ccc(-c2cc(=S)ss2)cc1)C(C)CC` (stereo not given in full), the Activity is 0.64% in [1]; 2.75% in [2]; 6.75% in [3]; 7.93% in [4]; 13% in series [5]. In addition, the viability at 24 h, 50 µM in series [7] stood at 269%. Besides, the viability at 24 h, 100 µM in series [8] turned out to be 272%.
As to `O=C(O)CCCCC1CCSS1` (stereo not drawn) [LIPOIC ACID, ALPHA], the Activity in [11] was determined as 20 µM.
In the case of `C=C[C@]1(C)CC[C@@H](C(=C)COCCCCOc2ccc(C(N)=S)cc2)C[C@H]1C(=C)C`, the Activity in series [1] is recorded as 4.61%; in series [2], 4.13%; in series [3], 17.37%; in [4], 15.38%; in series [5], 30.23%. The viability at 24 h, 50 µM in series [7] was determined as 163%. The viability at 24 h, 100 µM in [8] was 14.9%.
Turning to `C=C[C@]1(C)CC[C@@H](C(=C)COC(=O)CCCCCC(=O)Oc2ccc(-c3nc(=O)ss3)cc2)C[C@H]1C(=C)C`, the Activity in [1] is listed as -0.4%; in [2] it was 4.76%; in series [3], 2.38%; in [4], 7.08%; in series [5] it was 8.22%. Further, the outcome in [10] was Active. Further, in [7], the viability at 24 h, 50 µM is 323%. Besides, the viability at 24 h, 100 µM in series [8] was determined as 391%.
